Data from ChEMBL document CHEMBL1154352, “Toll-like receptor 7 selective synthetic oligoribonucleotide agonists: synthesis and structure-activity relationship studies” (J Med Chem, 2009).
Active and inactive are the calls of the source. No cut-off for these calls is given here.

Legend:
[1] = target: T1, Toll-like receptor 7 (Homo sapiens) (UniProt Q9NYK1); experiment: Activation of human TLR7 expressed in HEK293XL assessed as fold induction of NF-kappaB activity at 50 ug/ml after 18 hrs by reporter gene assay relative to control
T1 sequence (whole entry): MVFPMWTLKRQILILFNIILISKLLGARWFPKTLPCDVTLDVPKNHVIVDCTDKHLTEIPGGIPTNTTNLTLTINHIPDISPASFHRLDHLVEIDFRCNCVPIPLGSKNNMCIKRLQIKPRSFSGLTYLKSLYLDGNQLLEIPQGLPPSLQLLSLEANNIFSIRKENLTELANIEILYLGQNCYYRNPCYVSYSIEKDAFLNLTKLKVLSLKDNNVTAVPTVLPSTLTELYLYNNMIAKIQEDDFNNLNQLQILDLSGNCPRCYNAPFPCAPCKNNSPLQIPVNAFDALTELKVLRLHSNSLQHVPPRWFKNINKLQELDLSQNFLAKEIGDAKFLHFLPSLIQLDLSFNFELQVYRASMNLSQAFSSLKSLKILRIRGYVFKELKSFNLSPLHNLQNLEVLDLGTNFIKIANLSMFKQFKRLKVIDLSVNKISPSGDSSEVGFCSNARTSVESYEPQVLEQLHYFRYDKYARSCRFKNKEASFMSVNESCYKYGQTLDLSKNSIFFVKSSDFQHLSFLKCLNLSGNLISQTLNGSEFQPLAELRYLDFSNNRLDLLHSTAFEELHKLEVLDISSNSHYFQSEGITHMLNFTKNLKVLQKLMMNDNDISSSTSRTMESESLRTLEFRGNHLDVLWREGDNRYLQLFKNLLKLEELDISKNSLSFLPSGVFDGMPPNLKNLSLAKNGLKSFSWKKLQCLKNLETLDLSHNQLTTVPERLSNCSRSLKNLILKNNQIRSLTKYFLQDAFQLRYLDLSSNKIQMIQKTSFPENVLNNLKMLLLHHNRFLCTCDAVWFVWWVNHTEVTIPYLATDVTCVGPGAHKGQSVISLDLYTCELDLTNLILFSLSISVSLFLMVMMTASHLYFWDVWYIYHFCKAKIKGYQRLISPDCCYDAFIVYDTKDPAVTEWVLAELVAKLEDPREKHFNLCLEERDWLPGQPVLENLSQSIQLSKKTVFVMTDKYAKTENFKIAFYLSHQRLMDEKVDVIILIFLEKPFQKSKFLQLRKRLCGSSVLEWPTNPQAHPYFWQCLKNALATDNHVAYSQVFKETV
Outline: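 HEK293 cells stably expressing human TLR7 or TLR8, transiently transfected with SEAP reporter plasmid; medium replaced, SIMRA compounds added, 18 h incubation. Supernatant SEAP measured by QuantiBlue; expressed as fold increase in NF-κB activity over PBS control. Tabulated data at 50 μg/mL, representative of three independent experiments.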

PBMC = experiment: Immunomodulatory activity in human PBMC assessed as induction of TNFalpha at 100 ug/ml after 24 hrs; type: functional, cell-based
Outline: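 Human PBMCs plated at 5 × 10^6 cells/mL; compounds dissolved in PBS added at various concentrations, 37 °C for 24 h. Supernatant cytokines/chemokines quantified with human Luminex multiplex kit.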

[2] = target: T2, Toll-like receptor 9 (Mus musculus) (UniProt Q9EQU3); experiment: Activation of mouse TLR9 expressed in HEK293 assessed as induction of NF-kappaB activity reporter gene assay; type: cell-based
T2 sequence (whole entry): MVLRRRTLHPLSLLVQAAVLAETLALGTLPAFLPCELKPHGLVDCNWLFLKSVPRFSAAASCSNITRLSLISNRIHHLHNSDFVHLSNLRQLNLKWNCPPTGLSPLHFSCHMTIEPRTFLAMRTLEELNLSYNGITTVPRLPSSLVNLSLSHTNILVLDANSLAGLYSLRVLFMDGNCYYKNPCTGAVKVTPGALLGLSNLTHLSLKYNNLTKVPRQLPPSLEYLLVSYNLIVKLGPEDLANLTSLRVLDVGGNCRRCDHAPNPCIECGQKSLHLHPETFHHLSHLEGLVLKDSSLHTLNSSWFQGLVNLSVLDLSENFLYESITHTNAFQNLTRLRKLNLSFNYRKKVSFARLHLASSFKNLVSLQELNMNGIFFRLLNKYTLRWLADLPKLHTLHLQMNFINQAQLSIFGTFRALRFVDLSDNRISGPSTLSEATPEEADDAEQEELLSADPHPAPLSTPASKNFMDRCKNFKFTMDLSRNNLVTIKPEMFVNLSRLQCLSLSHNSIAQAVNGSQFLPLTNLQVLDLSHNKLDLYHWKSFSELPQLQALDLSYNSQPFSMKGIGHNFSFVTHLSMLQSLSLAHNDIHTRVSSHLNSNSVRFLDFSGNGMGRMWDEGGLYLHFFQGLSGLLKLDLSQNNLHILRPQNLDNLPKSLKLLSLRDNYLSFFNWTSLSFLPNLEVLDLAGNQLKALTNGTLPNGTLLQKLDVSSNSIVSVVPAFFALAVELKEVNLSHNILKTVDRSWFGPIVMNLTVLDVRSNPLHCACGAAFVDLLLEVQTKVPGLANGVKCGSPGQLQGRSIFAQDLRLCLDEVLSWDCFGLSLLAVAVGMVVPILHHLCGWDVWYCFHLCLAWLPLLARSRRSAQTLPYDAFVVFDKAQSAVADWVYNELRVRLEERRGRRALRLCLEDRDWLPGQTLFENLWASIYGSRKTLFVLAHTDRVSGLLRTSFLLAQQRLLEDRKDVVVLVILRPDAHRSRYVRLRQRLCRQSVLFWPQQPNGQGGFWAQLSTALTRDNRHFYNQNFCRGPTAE

How did the fold change (FC) [1] turn out when `Nc1ccn([C@@H]2O[C@H](COP(=O)(S)O[C@H]3[C@@H](O)[C@H](n4cnc5c(N)ncnc54)O[C@@H]3COP(=O)(S)O[C@H]3[C@@H](O)[C@H](n4cnc5c(N)ncnc54)O[C@@H]3CO)[C@@H](OP(=O)(S)OC[C@H]3O[C@@H](n4ccc(=O)[nH]c4=O)[C@H](O)[C@@H]3OP(=O)(S)OC[C@H]3O[C@@H](n4ccc(=O)[nH]c4=O)[C@H](O)[C@@H]3OP(=O)(S)OC[C@H]3O[C@@H](n4ccc5c(=O)[nH]c(N)nc54)[C@H](O)[C@@H]3OP(=O)(S)OC[C@H]3O[C@@H](n4cnc5c(N)ncnc54)[C@H](O)[C@@H]3OP(=O)(S)OC[C@H]3O[C@@H](n4ccc5c(=O)[nH]c(N)nc54)[C@H](O)[C@@H]3OP(=O)(S)OC[C@H]3O[C@@H](n4ccc(N)nc4=O)[C@H](O)[C@@H]3OP(=O)(S)OC[C@H]3O[C@@H](n4ccc(=O)[nH]c4=O)[C@H](O)[C@@H]3OP(=O)(S)OC[C@H]3O[C@@H](n4ccc(=O)[nH]c4=O)[C@H](O)[C@@H]3OP(=O)(S)OCC(O)COP(=O)(S)O[C@H]3[C@@H](O)[C@H](n4ccc(=O)[nH]c4=O)O[C@@H]3COP(=O)(S)O[C@H]3[C@@H](O)[C@H](n4ccc(=O)[nH]c4=O)O[C@@H]3COP(=O)(S)O[C@H]3[C@@H](O)[C@H](n4ccc(N)nc4=O)O[C@@H]3COP(=O)(S)O[C@H]3[C@@H](O)[C@H](n4ccc5c(=O)[nH]c(N)nc54)O[C@@H]3COP(=O)(S)O[C@H]3[C@@H](O)[C@H](n4cnc5c(N)ncnc54)O[C@@H]3COP(=O)(S)O[C@H]3[C@@H](O)[C@H](n4ccc5c(=O)[nH]c(N)nc54)O[C@@H]3COP(=O)(S)O[C@H]3[C@@H](O)[C@H](n4ccc(=O)[nH]c4=O)O[C@@H]3COP(=O)(S)O[C@H]3[C@@H](O)[C@H](n4ccc(=O)[nH]c4=O)O[C@@H]3COP(=O)(S)O[C@H]3[C@@H](O)[C@H](n4ccc(N)nc4=O)O[C@@H]3COP(=O)(S)O[C@H]3[C@@H](O)[C@H](n4cnc5c(N)ncnc54)O[C@@H]3COP(=O)(S)O[C@H]3[C@@H](O)[C@H](n4cnc5c(N)ncnc54)O[C@@H]3CO)[C@H]2O)c(=O)n1` (some centres undefined) was run?
The fold change (FC) was 20.1.

And the Activity (PBMC)?
Its Activity is 74.4 pg/mL.

What about the Activity [2] of the same molecule?
The Activity was “inactive”.

`Nc1ccn([C@@H]2O[C@H](COP(=O)(S)O[C@H]3[C@@H](O)[C@H](n4ccc5c(=O)[nH]c(N)nc54)O[C@@H]3COP(=O)(S)O[C@H]3[C@@H](O)[C@H](n4cnc5c(N)ncnc54)O[C@@H]3COP(=O)(S)O[C@H]3[C@@H](O)[C@H](n4cnc5c(N)ncnc54)O[C@@H]3COP(=O)(S)O[C@H]3[C@@H](O)[C@H](n4ccc5c(=O)[nH]c(N)nc54)O[C@@H]3COP(=O)(S)O[C@H]3[C@@H](O)[C@H](n4ccc(=O)[nH]c4=O)O[C@@H]3COP(=O)(S)O[C@H]3[C@@H](O)[C@H](n4ccc(=O)[nH]c4=O)O[C@@H]3COP(=O)(S)O[C@H]3[C@@H](O)[C@H](n4cnc5c(N)ncnc54)O[C@@H]3COP(=O)(S)O[C@H]3[C@@H](O)[C@H](n4cnc5c(N)ncnc54)O[C@@H]3CO)[C@@H](OP(=O)(S)OC[C@H]3O[C@@H](n4ccc(=O)[nH]c4=O)[C@H](O)[C@@H]3OP(=O)(S)OC[C@H]3O[C@@H](n4ccc(=O)[nH]c4=O)[C@H](O)[C@@H]3OP(=O)(S)OCC(O)COP(=O)(S)O[C@H]3[C@@H](O)[C@H](n4ccc(=O)[nH]c4=O)O[C@@H]3COP(=O)(S)O[C@H]3[C@@H](O)[C@H](n4ccc(=O)[nH]c4=O)O[C@@H]3COP(=O)(S)O[C@H]3[C@@H](O)[C@H](n4ccc(N)nc4=O)O[C@@H]3COP(=O)(S)O[C@H]3[C@@H](O)[C@H](n4ccc5c(=O)[nH]c(N)nc54)O[C@@H]3COP(=O)(S)O[C@H]3[C@@H](O)[C@H](n4cnc5c(N)ncnc54)O[C@@H]3COP(=O)(S)O[C@H]3[C@@H](O)[C@H](n4cnc5c(N)ncnc54)O[C@@H]3COP(=O)(S)O[C@H]3[C@@H](O)[C@H](n4ccc5c(=O)[nH]c(N)nc54)O[C@@H]3COP(=O)(S)O[C@H]3[C@@H](O)[C@H](n4ccc(=O)[nH]c4=O)O[C@@H]3COP(=O)(S)O[C@H]3[C@@H](O)[C@H](n4ccc(=O)[nH]c4=O)O[C@@H]3COP(=O)(S)O[C@H]3[C@@H](O)[C@H](n4cnc5c(N)ncnc54)O[C@@H]3COP(=O)(S)O[C@H]3[C@@H](O)[C@H](n4cnc5c(N)ncnc54)O[C@@H]3CO)[C@H]2O)c(=O)n1` (some centres undefined) was tested. Which fold change (FC) [1] did it give?
Its fold change (FC) is 25.

And the Activity (PBMC)?
Its Activity is 29.3 pg/mL.

And the Activity [2]?
The Activity was “inactive”.

How did the fold change (FC) [1] turn out when `Nc1ccn([C@@H]2O[C@H](CO)[C@@H](OP(=O)(S)OC[C@H]3O[C@@H](n4ccc(=O)[nH]c4=O)[C@H](O)[C@@H]3OP(=O)(S)OC[C@H]3O[C@@H](n4ccc5c(=O)[nH]c(N)nc54)[C@H](O)[C@@H]3OP(=O)(S)OC[C@H]3O[C@@H](n4cnc5c(N)ncnc54)[C@H](O)[C@@H]3OP(=O)(S)OC[C@H]3O[C@@H](n4ccc5c(=O)[nH]c(N)nc54)[C@H](O)[C@@H]3OP(=O)(S)OC[C@H]3O[C@@H](n4cnc5c(N)ncnc54)[C@H](O)[C@@H]3OP(=O)(S)OC[C@H]3O[C@@H](n4cnc5c(N)ncnc54)[C@H](O)[C@@H]3OP(=O)(S)OC[C@H]3O[C@@H](n4ccc5c(=O)[nH]c(N)nc54)[C@H](O)[C@@H]3OP(=O)(S)OC[C@H]3O[C@@H](n4ccc(N)nc4=O)[C@H](O)[C@@H]3OP(=O)(S)OC[C@H]3O[C@@H](n4ccc(=O)[nH]c4=O)[C@H](O)[C@@H]3OP(=O)(S)OC[C@H]3O[C@@H](n4ccc(=O)[nH]c4=O)[C@H](O)[C@@H]3OP(=O)(S)OCC(O)COP(=O)(S)O[C@H]3[C@@H](O)[C@H](n4ccc(=O)[nH]c4=O)O[C@@H]3COP(=O)(S)O[C@H]3[C@@H](O)[C@H](n4ccc(=O)[nH]c4=O)O[C@@H]3COP(=O)(S)O[C@H]3[C@@H](O)[C@H](n4ccc(N)nc4=O)O[C@@H]3COP(=O)(S)O[C@H]3[C@@H](O)[C@H](n4ccc5c(=O)[nH]c(N)nc54)O[C@@H]3COP(=O)(S)O[C@H]3[C@@H](O)[C@H](n4cnc5c(N)ncnc54)O[C@@H]3COP(=O)(S)O[C@H]3[C@@H](O)[C@H](n4cnc5c(N)ncnc54)O[C@@H]3COP(=O)(S)O[C@H]3[C@@H](O)[C@H](n4ccc5c(=O)[nH]c(N)nc54)O[C@@H]3COP(=O)(S)O[C@H]3[C@@H](O)[C@H](n4cnc5c(N)ncnc54)O[C@@H]3COP(=O)(S)O[C@H]3[C@@H](O)[C@H](n4ccc5c(=O)[nH]c(N)nc54)O[C@@H]3COP(=O)(S)O[C@H]3[C@@H](O)[C@H](n4ccc(=O)[nH]c4=O)O[C@@H]3COP(=O)(S)O[C@H]3[C@@H](O)[C@H](n4ccc(N)nc4=O)O[C@@H]3CO)[C@H]2O)c(=O)n1` (some centres undefined) was run?
The fold change (FC) was 27.6.

What about the Activity (PBMC) of the same molecule?
The Activity was 818 pg/mL.

What about the Activity [2] of the same molecule?
The Activity was “inactive”.
